High-throughput results deposited in PubChem BioAssay by several laboratories.
STAT1 act: STAT1 signaling activation | activation (% of control), % at 5.5 µM | 200,000 compounds, 2.6% hits | NIH 3T3 STAT1-luciferase reporter, IFN-gamma, luminescence; 100% = IFN-gamma alone, no compound | AID 932;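 active means activation above the screen-wide mean activation plus 3 SD, cut at about 130% in these data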;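 further: raw ratio to IFN-gamma control signal so 100% means no change and 0% no light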
NF-kB expr up: raises NF-kB expression in human neuronal cells; NF-kB reporter expression; stronger effect = higher value; fold change at 12.5 µM; 190,000 compounds, 1.6% hits; AID 1239; in the data active means fold change above about 3.3
STAT3 inh: reduces IL-6 driven STAT3 reporter signal; 190,000 compounds, 0.89% hits; U3A cells, IL-6 STAT3-luciferase reporter, luminescence; host cell line lacks STAT1; inhibition, % at 5.5 µM; AID 862;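 active means inhibition above the mean inhibition across all screened compounds plus 3 SD, cut at about 44% in these data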;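 further: 0% = DMSO only wells and 100% = 100 µM nifuroxazide control wells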
STAT3 act: increases IL-6 driven STAT3 reporter signal. activation (% of control), % at 5.6 µM. U3A cells, IL-6 STAT3-luciferase reporter, luminescence; 100% = signal with IL-6 EC80 alone. 190,000 compounds, 0.91% hits. AID 871;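 active means activation above the screen-wide mean of compound activation plus 3 SD, cut at about 130% in these data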;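 further: 0% = background luminescence of wells with medium and substrate only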
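system = STAT3-luciferase reporter U3A cells | reagent = IL-6 stimulus at 33 ng/mL final | timing = 1 h compound pre-exposure, 6 h IL-6 stimulation, 37 °C | measured by = luminescence | evaluation = % activation versus median of IL-6-stimulated wells | control set = IL-6-only wells as 100% reference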
APP 5'UTR act: activates APP 5'UTR luciferase reporter; AID 1276; SH-SY5Y APP 5'UTR luciferase reporter, luminescence; zero percent = DMSO vehicle wells; 190,000 compounds, 1% hits; activation, % at 2 µM;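 active means activation above a set limit, based on mean plus 3 SD of controls, cut at about 140% in these data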
STAT1 inh: reduces IFN-gamma driven STAT1 reporter signal; NIH 3T3 STAT1-luciferase reporter, luminescence; inhibition, % at 5.5 µM; 200,000 compounds, 0.35% hits; AID 920;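 active means inhibition above a set limit, the mean inhibition across all tested compounds plus 3 SD, cut at about 34% in these data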;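 further: 0% = IFN-gamma with DMSO and 100% = IFN-gamma with 300 µM nifuroxazide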
STAT1 act conf: confirmation of STAT1 signaling activators; shares compounds with STAT1 act; NIH 3T3 STAT1-luciferase reporter, IFN-gamma potentiation, luminescence; 100% = IFN-gamma EC80 alone, no compound; activation (% of control), % at 5.7 µM; 1,200 compounds, 97% hits; AID 1262;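 active means activation above a set limit carried over from the earlier primary STAT1 screen, cut at about 140% in these data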;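 further: simple ratio to median IFN-gamma plus DMSO wells so 0% means no light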
NFkB act: activates NF-kappaB, counter-screen to STAT1 activators | shares compounds with STAT1 act | HEK293T NF-kB luciferase reporter, TNF-alpha stimulated, luminescence; 100% = TNF-alpha with vehicle only | activation (% of control), % at 5.7 µM | 1,200 compounds, 43% hits | AID 1306;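 active means activation above the mean of solvent-only control wells plus 3 SD, set per campaign, cut at about 130% in these data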;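 further: TNF-alpha given at a submaximal dose yielding about 80% of full reporter signal; values are well signal over median control so 100% means no change and 0% no light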
STAT3 act 2: human STAT3 activation in STAT1 activator counter-screen. shares compounds with STAT1 act. U3A cells STAT3-luciferase reporter, IL-6, luminescence; cells lack STAT1; 100 = IL-6 alone, no compound effect. activation (% of control), % at 5.7 µM. 1,200 compounds, 46% hits;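 active means activation above the solvent-only control well mean plus 3 SD, set per plate batch, cut at about 110% in these data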;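 further: 0% = no luminescence and 100% = median IL-6 plus DMSO wells; higher means more STAT3 reporter activation so hits are non-selective activators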
* hit, by the source's call; . = no result shown. Shown are actives, neighbours in structure and some others; about 5.1% of the full set was active somewhere.

SMILES | STAT1 act | NF-kB expr up | STAT3 inh | STAT3 act | APP 5'UTR act | STAT1 inh | STAT1 act conf | NFkB act | STAT3 act 2
O=C(Nc1ccccn1)c1ccco1 | 114.5 | 1.26 | 2.0 | 101.7 | 15.2 | -15.8 | . | . | .
C1=C(c2ccccc2)Nc2ccccc2N=C1c1ccccc1 | 110.5 | 1 | -7.2 | 108.5 | -1.4 | -12.0 | . | . | .
Oc1ccc(Nc2nc(NCC3CCCO3)c3ccccc3n2)cc1 (stereo not drawn) | 97.7 | 0.49 | 20.8 | 89.4 | 15.1 | 2.5 | . | . | .
Cc1ccc2nc(-c3ccc(NC(=O)CN(c4ccccc4C)S(C)(=O)=O)cc3)sc2c1 | 152.8* | 3.85* | -6.8 | 109.5 | 195.3* | -59.1 | 218.2* | 130.0 | 108.7
O=C(Nc1nc2ccccc2s1)c1cc2c(s1)-c1ccccc1OC2 | 121.7 | 2 | 4.9 | 103.2 | 4.6 | -24.0 | . | . | .
Cc1ccccc1/C=N/NC(=O)c1sccc1C | 163.0* | 4.99* | 16.4 | 89.4 | 69.8 | -71.2 | 205.1* | 133.5* | 107.2
CCCN(CCC)c1ncnc2c1cnn2-c1ccc(OC)cc1 | 161.7* | 2.08 | 24.7 | 78.2 | 136.8* | -66.9 | 249.4* | 145.1* | 105.1
COc1ccc(/C(C)=N/NC(=O)C2CC2)cc1 | 104.5 | 1.18 | 1.4 | 103.4 | 9.7 | -6.2 | . | . | .
CC1=C/C(=N\NC(=O)c2ccc(O)cc2)CC1 | 97.7 | 1.33 | -4.3 | 99.9 | 8.5 | 2.5 | . | . | .
O=C(CC1Nc2ccccc2NC1=O)c1ccccc1 (stereo not drawn) | 156.2* | 2.52 | -29.2 | 127.6 | 33.1 | -61.3 | 206.2* | 129.7 | 165.2*
CC(=O)Nc1ccc(N2CCOCC2)c([N+](=O)[O-])c1 | 106.7 | 1.16 | 17.6 | 89.2 | 11.7 | -10.4 | . | . | .
Cc1c(Nc2cc(Cl)c3nonc3c2[N+](=O)[O-])c(=O)n(-c2ccccc2)n1C | 376.0* | 0.17 | 6.0 | 96.9 | -95.3 | -301.9 | 159.3* | 112.6 | 103.0
COc1ccc2nc3sc(C(=O)NCc4cccs4)c(N)c3cc2c1 | 182.6* | 3.21 | 26.0 | 79.1 | 140.1* | -88.7 | 222.3* | 136.2* | 104.4
Cc1c(C(=O)Nc2ccc(Br)cc2)cnn1C | 151.7* | 2.72 | -13.8 | 115.6 | 32.5 | -58.5 | 159.4* | 119.6 | 118.3*
CCCCOC(=O)c1nc[nH]c1C(=O)OCCCC | 96.8 | 0.92 | 2.4 | 105.5 | 11.8 | 3.7 | . | . | .
O=C(/C=C/c1ccco1)N1CCCC(c2ccccc2)C1 (stereo not drawn) | 108.8 | 1.82 | 6.4 | 97.4 | 16.9 | -11.7 | . | . | .
Clc1ccc(-c2csc(N3CCOCC3)n2)cc1 | 159.5* | 4.93* | 9.4 | 92.8 | 117.9 | -62.7 | 176.5* | 139.0* | 96.1
CC(C)NS(=O)(=O)c1ccc(OCC(=O)N2CCCC2)cc1 | 109.6 | 0.97 | 8.7 | 95.2 | 13.4 | -6.1 | . | . | .
Cc1ccc(NC(=O)c2ccc(CSc3nccc(C)n3)cc2)cc1 | 98.9 | 1.01 | 3.8 | 100.9 | 18.6 | 1.3 | . | . | .
O=C(N/N=C/c1ccccc1F)c1csc2c1CCCC2 | 156.9* | 4.04* | 37.5 | 71.4 | 33.2 | -62.2 | 217.3* | 120.3 | 105.4
CCOCC(=O)Nc1nc2ccc(OCC)cc2s1 | 151.9* | 2.84 | 27.9 | 78.4 | 83.7 | -56.4 | 167.2* | 124.6 | 100.8
CCCCc1ccc(-c2ccc(Br)cc2)nc1 | 154.7* | 5.95* | 20.4 | 84.6 | 124.9 | -64.9 | 223.0* | 125.7 | 96.8
CCOC(=O)CSc1nc(-c2ccncc2)ccc1C#N | 158.6* | 8.91* | 1.1 | 103.9 | 184.9* | -64.4 | 190.4* | 131.4 | 105.6
O/N=C(/CCc1ccccc1)c1ccc2c(c1)OCCO2 | 154.8* | 2.55 | 4.3 | 104.7 | 57.6 | -59.1 | 154.5* | 124.2 | 109.8
Cc1ccc(S(=O)(=O)N(C)C)cc1NC(=O)CCc1c[nH]c2ccccc12 | 93.9 | 1.36 | 25.2 | 85.6 | 6.5 | 4.9 | . | . | .
SMILES | STAT1 act | NF-kB expr up | STAT3 inh | STAT3 act | APP 5'UTR act | STAT1 inh | STAT1 act conf | NFkB act | STAT3 act 2
C=C(C)COc1ccc2c(C)c(CC(=O)OC)c(=O)oc2c1C | 114.9 | 3.12 | -3.4 | 102.6 | 58.8 | -16.2 | . | . | .
Cc1ncsc1C(=O)Nc1nc2c(s1)CCCC2 | 153.9* | 3.17 | 17.9 | 86.6 | 100.6 | -58.9 | 174.8* | 124.4 | 105.2
O=C(CN1CCN(c2ccccn2)CC1)Nc1cccc(S(=O)(=O)N2CCCC2)c1 | 92.4 | 0.86 | 14.0 | 92.4 | -13.8 | 6.8 | . | . | .
S=C(NCCCN1CCOCC1)Nc1ccc(-c2nc3ccccc3[nH]2)cc1 | 105.1 | 0.99 | 3.8 | 100.8 | 18.1 | -9.1 | . | . | .
C=CCNc1ncnc2c1cnn2-c1ccc(OC)cc1 | 177.7* | 4.54* | 36.5 | 71.4 | 148.5* | -84.7 | 233.9* | 126.0 | 107.6
O=C(O)C(O)Cc1c[nH]c2ccccc12 (stereo not drawn) | 93.1 | 1 | 8.0 | 103.6 | 2.8 | 7.7 | . | . | .
COC(=O)c1ccc(NCCC(=O)O)cc1 | 108.6 | 1.06 | -2.9 | 104.8 | 12.7 | -9.7 | . | . | .
N#C/C(=C\c1cccnc1)c1nc2c(s1)CCCC2 | 165.2* | 4.16* | -4.3 | 105.4 | 146.9* | -70.9 | 184.6* | 133.0 | 101.8
O=C(Nc1nc2c(s1)CCCC2)c1ccc2ncsc2c1 | 181.5* | 3 | 17.6 | 85.8 | 160.1* | -85.7 | 270.5* | 138.8* | 111.1*
Cc1ccc(NC(=S)N(CCCN(C)C)Cc2cc3cc4c(cc3[nH]c2=O)OCO4)c(C)c1 | 95.4 | 1.31 | 13.9 | 90.1 | 6.0 | 3.2 | . | . | .
Cc1oc(-c2ccc(-c3ccccc3)cc2)nc1CN1CCN(CC(=O)N(C)C)CC1 | 154.9* | 2.05 | -28.6 | 129.1 | 90.1 | -61.5 | 191.2* | 129.7 | 128.2*
CCN(CCCNC(=O)CCCOc1cc(=O)n(C)c2ccccc12)Cc1ccccc1 | 97.0 | 1.24 | 12.3 | 91.2 | -3.0 | 2.2 | . | . | .
O=C(NC1CCCc2ccccc21)C12CC3CC(CC(O)(C3)C1)C2 (stereo not drawn) | 120.9 | 1.02 | 8.8 | 99.7 | 22.7 | -25.1 | . | . | .
